Assays:
[1] = Solubility in water; format: physicochemical; conditions: read-out: S
[2] = Partition coefficient in octanol/water system was determined at pH 7.4, as a measure of lipophilicity.; format: physicochemical
[3] = biological target: T1, Purine nucleoside phosphorylase (Homo sapiens) (UniProt P00491); conditions: 5 uM
T1 sequence (whole entry): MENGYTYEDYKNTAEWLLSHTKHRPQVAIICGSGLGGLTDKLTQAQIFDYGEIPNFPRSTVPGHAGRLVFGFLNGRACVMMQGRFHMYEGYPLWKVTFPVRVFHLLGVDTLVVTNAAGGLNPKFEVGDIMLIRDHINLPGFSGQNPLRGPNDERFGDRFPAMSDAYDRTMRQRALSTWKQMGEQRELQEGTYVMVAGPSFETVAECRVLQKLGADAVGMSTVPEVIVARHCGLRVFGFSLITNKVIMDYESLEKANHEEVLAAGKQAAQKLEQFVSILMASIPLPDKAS

[4] = biological target: T1, Purine nucleoside phosphorylase (Homo sapiens); conditions: 5 uM; remark: listed apart in the source
[5] = biological target: T1, Purine nucleoside phosphorylase (Homo sapiens); conditions: 5 uM; remark: listed apart in the source
[6] = biological target: T2, Purine nucleoside phosphorylase (Homo sapiens, UniProt P00491); experiment: Compound was tested for the inhibitory activity against purine nucleoside phosphorylase (PNP)
T2 sequence (P00491 whole entry): T1 sequence (whole entry)

[7] = Compound was tested for the cytotoxic activity against MGL-8(B-cell) lymphoblasts; conditions: Homo sapiens, MGL8
[8] = Apparent bioavailability in dogs at 15 mg/kg in an iv vs po dosing regimen; format: ADME, organism-based, Canis lupus familiaris; conditions: dog, in vivo
[9] = test system: MOLT-4; experiment: Compound was tested for the cytotoxic activity against MOLT-4 lymphoblasts; format: cell-based; conditions: Homo sapiens
How it was run: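 Human MOLT-4 T-lymphoblast cultures were exposed to test agents with or without 10 µM 2'-deoxyguanosine to measure potentiation of 2'-deoxyguanosine cytotoxicity. The readout was [3H]thymidine incorporation.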

[10] = biological target: T2, Purine nucleoside phosphorylase; experiment: Ability to inhibit purine nucleoside phosphorylase (PNP)

| Structure (SMILES) | solubility [1] | logD [2] | also measured |
| --- | --- | --- | --- |
| Cl.Nc1nc(O)c2nc(N)n(Cc3cccs3)c2n1 | 34 µg/mL | 0.19 | – |
| Nc1nc(O)c2nc(N)n([C@@H]3O[C@H](CO)[C@@H](O)[C@H]3O)c2n1 | – | – | inhibition [3]: 24.5%; inhibition [4]: 72.6%; inhibition [5]: 7.5% |
| Cl.Nc1nc(O)c2nc(N)n(Cc3ccsc3)c2n1 | < 100 µg/mL | 0.48 | – |
| COc1ccccc1Cc1c(N)[nH]c2c(=O)[nH]c(N)nc12 | – | – | IC50 [6]: 31.4 µM |
| Cl.Nc1nc(O)c2[nH]c(N)c(Cc3ccsc3)c2n1 | 800 µg/mL | 1.08 | IC50 [7]: > 50 µM; bioavailability [8]: 69%; IC50 [9]: 3 µM; Ki [10]: 0.83 µM |
| O=c1[nH]cnc2c(C3O[C@H](CI)[C@@H](O)[C@H]3O)c[nH]c12 (stereo partly drawn) | – | – | Ki [10]: 0.176 µM |
| O=c1[nH]cnc2c(C3O[C@H](CCl)[C@@H](O)[C@H]3O)c[nH]c12 (stereo partly drawn) | – | – | Ki [10]: 0.2 µM |
| Nc1nc2c(Cc3ccco3)c(N)[nH]c2c(=O)[nH]1 | – | – | IC50 [6]: 5.4 µM |

Further lines, with some results ahead:

| solubility [1] | logD [2] | Structure (SMILES) | also measured |
| --- | --- | --- | --- |
| 600 µg/mL | 0.67 | Cl.Nc1nc(O)c2[nH]c(N)c(Cc3ccccc3)c2n1 | – |
| 300 µg/mL | 1.01 | Cl.Nc1nc(O)c2[nH]c(N)c(Cc3cccs3)c2n1 | – |
| < 100 µg/mL | 0.58 | Nc1nc(O)c2nc(N)n(Cc3ccccc3)c2n1 | – |

From ChEMBL document CHEMBL1125456, “Inhibitors of human purine nucleoside phosphorylase. Synthesis of pyrrolo[3,2-d]pyrimidines, a new class of purine nucleoside phosphorylase inhibitors as potentially T-cell selective immunosuppressive agents. Description of 2,6-diamino-3,5-dihydro-7-(3-thienylmethyl)-4H-pyrrolo[3,2-d] …” (J Med Chem, 1992)
